Reference: ChEMBL document CHEMBL1124126, “Terminal bifunctional retinoids. Synthesis and evaluations related to cancer chemopreventive activity” (1988)

Columns and labels:
Gallus gallus = organism: Gallus gallus; test: Relative percent binding to cellular retinoic acid binding protein (CRABP) in chick embryo skin.
Method in brief: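 Competition of unlabeled retinoid with [3H]retinoic acid for binding to CRABP from chick embryo skin. Inhibition caused by a 100-fold molar excess of unlabeled retinoic acid defined as 100%.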

F9 = test: Ability to induce differentiation of mouse F9 embryonal carcinoma cells.; format: functional; details: read-out: ED50 (the source's name)
Method in brief: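 Mouse F9 embryonal carcinoma cells grown at 1 × 10^5 cells/mL for 4 days with or without retinoid at 10^-7 to 10^-11 M. Harvest fluid mixed with 0.13 μM plasminogen, 0.3 mM H-D-Val-Leu-Lys-p-NA, 0.1% Tween 80 and fibrinogen fragments in Tris·HCl pH 7.5. Incubated 4 h at 25 °C, p-nitroaniline read at 405 nm. Triplicate mean absorbances plotted semilog against molarity; ED50 taken at midpoint between maximal and minimal absorbance.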

## CCNC(=O)/C(C(=O)O)=C(C)/C=C/C=C(C)/C=C/C1=C(C)CCCC1(C)C
Gallus gallus
  RA: 55%
F9
  EC50: 0.5 nM

## CCNC(=O)/C(C(=O)OCC)=C(C)/C=C/C=C(C)/C=C/C1=C(C)CCCC1(C)C
Gallus gallus
  RA: 0%
F9
  EC50: 6 nM

## CCOC(=O)C(C(=O)OCC)=C(C)/C=C/C=C(C)/C=C/C1=C(C)CCCC1(C)C
Gallus gallus
  RA: 0%
F9
  EC50: 4.5 nM

## CCNC(=O)\C(C(=O)OCC)=C(C)/C=C/C=C(C)/C=C/C1=C(C)CCCC1(C)C
Gallus gallus
  RA: 0%
F9
  EC50: 6 nM

## CC(/C=C/C=C(C)/C=C/C1=C(C)CCCC1(C)C)=C(C(=O)O)C(=O)O
Gallus gallus
  RA: 65%
F9
  EC50: 0.5 nM

## CCOC(=O)/C(C(=O)O)=C(C)/C=C/C=C(C)/C=C/C1=C(C)CCCC1(C)C
Gallus gallus
  RA: 90%
F9
  EC50: 1 nM

## CC1=C(/C=C/C(C)=C/C=C/C(C)=C\C(=O)O)C(C)(C)CCC1 [ISOTRETINOIN]
Gallus gallus
  RA: 100%
F9
  EC50: 0.3 nM

## CCNC(=O)\C(C(=O)O)=C(C)/C=C/C=C(C)/C=C/C1=C(C)CCCC1(C)C
Gallus gallus
  RA: 55%
F9
  EC50: 0.6 nM

## CC1=C(/C=C/C(C)=C/C=C/C(C)=C/C(=O)O)C(C)(C)CCC1 [TRETINOIN]
Gallus gallus
  RA: 100%
F9
  EC50: 0.1 nM
